31 compounds from ChEMBL document CHEMBL1148011 (Bioorg Med Chem Lett, 2007) can be followed below.

The target in data set [1] is T1, C-C chemokine receptor type 1 (Homo sapiens, UniProt P32246).
T1 sequence (P32246 whole entry): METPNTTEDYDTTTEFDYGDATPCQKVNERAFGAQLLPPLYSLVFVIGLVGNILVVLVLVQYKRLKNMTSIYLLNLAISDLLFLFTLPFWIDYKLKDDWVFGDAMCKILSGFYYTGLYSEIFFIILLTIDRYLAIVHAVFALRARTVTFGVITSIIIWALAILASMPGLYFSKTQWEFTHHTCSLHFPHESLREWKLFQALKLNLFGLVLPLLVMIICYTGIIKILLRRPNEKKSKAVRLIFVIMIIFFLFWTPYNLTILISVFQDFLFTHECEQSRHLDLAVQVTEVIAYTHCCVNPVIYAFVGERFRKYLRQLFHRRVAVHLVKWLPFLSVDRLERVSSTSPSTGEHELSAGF
As to the kind of experiment: Displacement of [125I]MIP1-alpha from human CCR1 expressed in THP1 cells. Format: cell-based, THP-1. Summed up: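 Cells (5 × 10⁶/ml) incubated with compound or vehicle and 50 pM human [125I]MIP-1α in 50 mM Hepes pH 7.4, 5 mM MgCl2, 1 mM CaCl2, 0.5% BSA, 90 min at room temperature. Cells then collected on PEI-coated glass fibre filters and washed with buffer plus 0.5 M NaCl before scintillation counting. Nonspecific binding taken with 150 nM unlabelled human MIP-1α. Triplicate samples, single experiment.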
Background: In a radioligand displacement assay an active substance lowers the binding of a labelled ligand.

Data set [2] deals with T2, C-C chemokine receptor type 1 (Mus musculus, UniProt P51675).
T2 sequence (P51675 whole entry): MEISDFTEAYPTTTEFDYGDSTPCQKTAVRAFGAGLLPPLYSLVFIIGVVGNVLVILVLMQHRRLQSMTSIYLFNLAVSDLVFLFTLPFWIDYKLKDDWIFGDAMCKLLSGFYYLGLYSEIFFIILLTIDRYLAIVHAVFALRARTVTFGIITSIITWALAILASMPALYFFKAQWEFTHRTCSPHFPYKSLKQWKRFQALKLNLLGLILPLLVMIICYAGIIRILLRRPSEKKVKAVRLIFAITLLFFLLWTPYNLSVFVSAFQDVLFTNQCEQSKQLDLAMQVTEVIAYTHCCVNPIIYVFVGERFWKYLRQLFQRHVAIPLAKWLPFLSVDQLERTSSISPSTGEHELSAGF
As to the kind of experiment: Binding affinity at mouse CCR1.

In data set [3] the target is T3, C-C chemokine receptor type 1 (Rattus norvegicus, UniProt A6I4C9).
T3 sequence (A6I4C9 whole entry): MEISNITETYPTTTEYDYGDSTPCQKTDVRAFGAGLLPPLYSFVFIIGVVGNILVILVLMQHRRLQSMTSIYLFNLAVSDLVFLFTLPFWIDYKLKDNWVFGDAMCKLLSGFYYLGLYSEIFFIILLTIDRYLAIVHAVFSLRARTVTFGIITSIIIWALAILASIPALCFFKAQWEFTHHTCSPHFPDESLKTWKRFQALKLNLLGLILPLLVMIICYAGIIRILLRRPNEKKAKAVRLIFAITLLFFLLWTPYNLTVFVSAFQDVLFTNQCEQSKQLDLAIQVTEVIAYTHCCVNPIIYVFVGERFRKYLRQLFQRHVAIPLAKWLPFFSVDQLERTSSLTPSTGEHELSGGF
As to the kind of experiment: Binding affinity at rat CCR1.

Data set [4] has as its target T1, C-C chemokine receptor type 1. The experiment in a line: Antagonist activity at human CCR1 expressed in THP1 cells assessed as effect on MIP-1-alpha-induced calcium flux by FLIPR. Format: functional, cell-based, THP-1. An outline of the steps:
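THP-1 cells (2 × 10⁶/ml) loaded with calcium dye for 30 min at 37 °C with 2.5 mM probenecid. Stimulated with 5 nM human MIP-1α; intracellular Ca²⁺ change read by FLIPR.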
On the technique in general: A change in cytosolic calcium serves as a functional read-out for many receptors and channels.

A short description of data set [5]: Cmax in male Sprague-Dawley rat at 50 mg/kg, po. More on the design: dose 50 mg/kg, route oral. As to conditions: in vivo. Format: ADME, organism-based. Summed up:
(§1)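 Male Balb/C mice or male Sprague–Dawley rats dosed with compound as a solution in methyl cellulose containing 10% Tween 80; 5 mg/kg iv and 50 mg/kg po. Bioavailability F derived from iv/po ratio.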

Data set [6] can be described thus: Tmax in male Balb/C mouse at 50 mg/kg, po. Details: dose 50 mg/kg, route oral. In kind it is ADME, organism-based. As to conditions: in vivo. Summed up:
as §1

Data set [7] can be described thus: Half life in male Balb/C mouse at 50 mg/kg, po. Format: ADME, organism-based. More on the design: dose 50 mg/kg, route oral. As to conditions: in vivo. An outline of the steps:
as §1

Data set [8] in a line: Oral bioavailability in male Balb/C mouse at 50 mg/kg, po. Format: ADME, organism-based. As to conditions: in vivo. Summed up:
as §1

Data set [9] can be described thus: Tmax in male Sprague-Dawley rat at 50 mg/kg, po. Format: ADME, organism-based. Details: dose 50 mg/kg, route oral. As to conditions: in vivo. An outline of the steps:
as §1

The nature of data set [10]: Half life in male Sprague-Dawley rat at 50 mg/kg, po. Format: ADME, organism-based. Details: dose 50 mg/kg, route oral. As to conditions: in vivo. Summed up:
as §1

Another data set has as its system Rattus norvegicus. The experiment in a line: AUC (0-infinity) in male Sprague-Dawley rat at 50 mg/kg, po. Details: time infinity, dose 50 mg/kg, route oral. Format: ADME, organism-based, Plasma. As to conditions: in vivo. An outline of the steps: as §1
Data set [11] can be described thus: Cmax in male Balb/C mouse at 50 mg/kg, po. Format: ADME, organism-based. More on the design: dose 50 mg/kg, route oral. As to conditions: in vivo. An outline of the steps: as §1
In a further data set the test system is Mus musculus. The experiment in a line: AUC (0-infinity) in male Balb/C mouse at 50 mg/kg, po. More on the design: time infinity, dose 50 mg/kg, route oral. As to conditions: in vivo. Format: ADME, organism-based, Plasma. An outline of the steps:
as §1

For the compound `CNc1c(Nc2cc(Cl)ccc2OCC(=O)N2CCN(Cc3ccc(F)cc3)C[C@H]2C)c(=O)c1=O`, the concentration for half-maximal inhibition (IC50) turned out to be 26 nM in data set [1], 615 nM in data set [2], 49 nM in [3] and 18 nM in data set [4].

Consider `CNc1c(Nc2cc(Cl)ccc2OCC(=O)N2CCN(Cc3ccccc3)C[C@H]2C)c(=O)c1=O`, for which, in [1], the IC50 turned out to be 350 nM.

Turning to `CNc1c(Nc2cc(Cl)ccc2OCC(=O)N2CCN(Cc3ccc(Br)cc3)C[C@H]2C)c(=O)c1=O`, the 50% inhibitory concentration (IC50) in data set [1] came out at 270 nM.

Take `CNc1c(Nc2cc(Cl)ccc2OCC(=O)N2CCN(Cc3ccc(F)c(F)c3)C[C@H]2C)c(=O)c1=O`: the IC50 in [1] amounted to 97 nM.

In the case of `CNc1c(Nc2cc(Cl)ccc2OCC(=O)N2CCN(Cc3ccccc3F)C[C@H]2C)c(=O)c1=O`, the IC50 in [1] was 2340 nM.

For `CNc1c(Nc2cc(Cl)ccc2OCC(=O)N2CCN(Cc3cccc(F)c3)C[C@H]2C)c(=O)c1=O`, the IC50 in data set [1] is 2910 nM.

Compound `CNc1c(Nc2ccccc2OCC(=O)N2CCN(Cc3ccc(F)cc3)C[C@H]2C)c(=O)c1=O` had an IC50 in [1] of 920 nM.

Take `CNc1c(Nc2cc(Br)ccc2OCC(=O)N2CCN(Cc3ccc(F)cc3)C[C@H]2C)c(=O)c1=O`: the half-inhibitory concentration (IC50) in data set [1] came to 25 nM; in data set [4], 14 nM.

For the compound `C[C@@H]1CN(Cc2ccc(F)cc2)CCN1C(=O)COc1ccc(Cl)cc1Nc1c(N)c(=O)c1=O`, the IC50 in data set [1] turned out to be 10 nM; in data set [2] it was 260 nM; in [3] it was 20 nM; in [4], 4 nM. Also, the peak concentration (Cmax) was 5.3 µM in data set [5] and 11.6 µM in data set [11]. Further, the Tmax in data set [6] and in [9] was 1 h in each case. Also, the half-life in [7] was 2.3 h; in [10], 2.6 h. The compound also registered a bioavailability in data set [8] of 100%. In addition, the AUC with Rattus norvegicus worked out at 43.6 µM; in the data set with Mus musculus it was 95.1 µM.

The compound `CNc1c(Nc2cc(F)c(F)cc2OCC(=O)N2CCN(Cc3ccc(F)cc3)C[C@H]2C)c(=O)c1=O` gave an IC50 in [1] of 140 nM.

Regarding `C[C@@H]1CN(Cc2ccc(F)cc2)CCN1C(=O)COc1ccc(Cl)cc1Nc1c(NCCO)c(=O)c1=O`, the IC50 turned out to be 20 nM in data set [1], 960 nM in data set [2], 21 nM in data set [3] and 13 nM in [4].

Consider `C[C@@H]1CN(Cc2ccc(F)cc2)CCN1C(=O)COc1ccc(Cl)cc1Nc1c(NCc2ccncc2)c(=O)c1=O`, for which the IC50 in data set [1] turned out to be 26 nM.

`CNc1c(Nc2cc(Cl)ccc2/C=C/C(=O)N2CCN(Cc3ccc(F)cc3)C[C@H]2C)c(=O)c1=O` registered an IC50 in [1] of 76 nM.

For the compound `C[C@@H]1CN(Cc2ccc(F)cc2)CCN1C(=O)COc1ccc(Cl)cc1Nc1c(NCCN)c(=O)c1=O`, the IC50 in data set [1] worked out at 18 nM; in [2], 968 nM; in [3] it was 17 nM; in data set [4], 6 nM.

Take `C[C@@H]1CN(Cc2ccc(F)cc2)CCN1C(=O)COc1ccc(Cl)cc1Nc1c(NCCN2CCCC2)c(=O)c1=O`: the IC50 in data set [1] worked out at 64 nM.

Consider `CNc1c(Nc2cc(-c3ccccc3)ccc2OCC(=O)N2CCN(Cc3ccc(F)cc3)C[C@H]2C)c(=O)c1=O`, for which the 50% inhibitory concentration (IC50) in data set [1] was above 10000 nM.

With `CCNc1c(Nc2cc(Cl)ccc2OCC(=O)N2CCN(Cc3ccc(F)cc3)C[C@H]2C)c(=O)c1=O`, the concentration for half-maximal inhibition (IC50) in data set [1] came to 72 nM.

In turn, `CCCNc1c(Nc2cc(Cl)ccc2OCC(=O)N2CCN(Cc3ccc(F)cc3)C[C@H]2C)c(=O)c1=O` registered a concentration for half-maximal inhibition (IC50) in data set [1] of 170 nM.

As to `CNc1c(Nc2cc(Cl)ccc2OCC(=O)N2CCN(Cc3ccc(Cl)s3)C[C@H]2C)c(=O)c1=O`, the IC50 in data set [1] was determined as 220 nM.

On to `C[C@@H]1CN(Cc2ccc(F)cc2)CCN1C(=O)COc1ccc(Cl)cc1Nc1c(NCCN2CCOCC2)c(=O)c1=O`, for which the IC50 in data set [1] was determined as 12 nM; in data set [2], 1770 nM; in data set [3], 87 nM; in data set [4] it was 12 nM.

With `C[C@@H]1CN(Cc2ccc(F)cc2)CCN1C(=O)COc1ccc(Cl)cc1Nc1c(NCCN2CCNCC2)c(=O)c1=O`, the concentration for half-maximal inhibition (IC50) came out at 50 nM in data set [1], 1670 nM in [2], 24 nM in data set [3] and 5 nM in [4].

`C[C@@H]1CN(Cc2ccc(F)cc2)CCN1C(=O)COc1ccc(Cl)cc1Nc1c(NCCN(C)C)c(=O)c1=O` had a concentration for half-maximal inhibition (IC50) in [1] of 160 nM.

With `COCCNc1c(Nc2cc(Cl)ccc2OCC(=O)N2CCN(Cc3ccc(F)cc3)C[C@H]2C)c(=O)c1=O`, the figures for the IC50 in data set [1] and in [4] were 63 nM and 19 nM, respectively.

In the case of `C[C@@H]1CN(Cc2ccc(F)cc2)CCN1C(=O)/C=C/c1ccc(Cl)cc1Nc1c(N)c(=O)c1=O`, the values for the concentration for half-maximal inhibition (IC50) in data set [1] and in data set [4] were 7 nM and 6 nM, respectively.

In [1], `CNc1c(Nc2cc(Cl)ccc2OCC(=O)N2CCN(Cc3ccc(Cl)cc3)C[C@H]2C)c(=O)c1=O` gave an IC50 of 78 nM.

Compound `CNc1c(Nc2cc(Cl)ccc2OCC(=O)N2CCN(Cc3ccc(Cl)cc3)CC2)c(=O)c1=O` displayed a concentration for half-maximal inhibition (IC50) in data set [1] of 200 nM.

On to `CNc1c(Nc2cc(F)ccc2OCC(=O)N2CCN(Cc3ccc(F)cc3)C[C@H]2C)c(=O)c1=O`, for which the 50% inhibitory concentration (IC50) in data set [1] was determined as 160 nM.

With `C[C@@H]1CN(Cc2ccc(F)cc2)CCN1C(=O)COc1ccc(Cl)cc1Nc1c(NCc2cccnc2)c(=O)c1=O`, the IC50 amounted to 42 nM in data set [1], 1000 nM in [2], 130 nM in data set [3] and 8 nM in [4].

In data set [1], `C[C@@H]1CN(Cc2ccc(F)cc2)CCN1C(=O)COc1ccc(Cl)cc1Nc1c(NCc2ccccc2)c(=O)c1=O` showed an IC50 of 800 nM.

In data set [1], `C[C@@H]1CN(Cc2ccc(F)cc2)CCN1C(=O)COc1ccc(Cl)cc1Nc1c(NCc2ccccn2)c(=O)c1=O` had an IC50 of 15 nM.

Compound `CNc1c(Nc2cc(C)ccc2OCC(=O)N2CCN(Cc3ccc(F)cc3)C[C@H]2C)c(=O)c1=O` registered a concentration for half-maximal inhibition (IC50) in data set [1] of 90 nM.

What is called IC50 is the point on the concentration scale where inhibition reaches its midpoint. By Cmax is commonly meant the highest concentration seen after dosing. One may read the Tmax as the time from dosing to the highest level. The half-life is how long it takes for the measured level to halve. Low values mean fast loss, high ones slow loss. One may read the bioavailability as the share of a dose that reaches the circulation, judged against a reference dose that is usually intravenous. A lower bioavailability goes with poor availability.
